Reference: paper PMC8516733 (Biomedicine & pharmacotherapy = Biomedecine & …, 2021)
Where “and” joins values, the source holds several entries; their conditions need not be identical. Equal entries are not always repeated. Entries after “also recorded” stand apart in the source; their conditions may differ.

Tests used:
[1] = molecular target: T1, cloned rat kappa opioid receptors (Rattus norvegicus, UniProt P34975); test: cell-based; format: cell-based
[2] = molecular target: T1, cloned rat kappa opioid receptors; format: biochemical
[3] = molecular target: cloned rat κappa opioid receptors (Rattus norvegicus, UniProt P34975); test: Adenylyl cyclase assay; format: cell-based; details: relative to Dyn (1–13)NH2; 50 μM forskolin
In short: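 CHO cells stably expressing the receptor were washed twice in F12 medium and labelled for 4 h with 12 μCi [3H]adenine. They were then incubated 40 min at 37 °C with forskolin, peptidase inhibitors (10 μM bestatin, 30 μM captopril, 50 μM l-leucyl-l-leucine) and test compound at 0.1–10,000 nM in 10-fold steps. The reaction was stopped with SDS/cAMP, then perchloric acid. [3H]cAMP was counted by scintillation, with [14C]cAMP used for recovery and crossover correction.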

KOR = details: cited from earlier work; for Duration of action in vivo: after a single dose

cloned rat κappa opioid receptors, sequence (P34975 whole entry): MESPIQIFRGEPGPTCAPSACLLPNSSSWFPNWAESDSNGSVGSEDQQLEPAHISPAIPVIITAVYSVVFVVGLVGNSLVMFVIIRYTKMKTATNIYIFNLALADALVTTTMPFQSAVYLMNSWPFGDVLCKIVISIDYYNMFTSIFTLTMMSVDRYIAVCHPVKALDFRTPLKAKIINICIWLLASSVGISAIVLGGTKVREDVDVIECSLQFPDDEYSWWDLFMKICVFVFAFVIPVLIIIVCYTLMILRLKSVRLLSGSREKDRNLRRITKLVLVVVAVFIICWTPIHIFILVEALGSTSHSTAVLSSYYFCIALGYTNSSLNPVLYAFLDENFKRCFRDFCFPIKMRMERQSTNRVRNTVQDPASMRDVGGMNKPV
T1 sequence (P34975 whole entry): as above

Molecule	Efficacy, FMP blue [1]	Efficacy, [35S]GTPγS [2]	Efficacy, adenylyl cyclase [3]	Effect of the compound alone on FMP fluorescence [1]	also measured
[N-Benzyl-Tyr^1,Dap(Ac)^8]Dyn A(1–11) amide [JVA 3416]	0.48 and 0.48 ± 0.10	0.26 ± 0.06	1.0		
Oc1ccc2c3c1O[C@H]1c4[nH]c5c(c4C[C@@]4(O)[C@@H](C2)N(CC2CC2)CC[C@]314)C[C@@]1(O)[C@H]2Cc3ccc(O)c4c3[C@@]1(CCN2CC1CC1)[C@H]5O4 [nor-BNI, nor-binaltorphimine]				Neither zyklophin nor nor-BNI alone influenced FMP fluorescence	Duration of action in vivo (KOR): lasting weeks after a single dose
zyklophin-(1–8) [JVA 3413]	0.22 ± 0.04	0.07 ± 0.14	0.35		
[N-Allyl-Tyr^1]zyklophin [JVA 3419]	0.15 ± 0.04	0.07 ± 0.17	0.33		
CC(C)[C@@H](CN1CC[C@@](C)(c2cccc(O)c2)[C@@H](C)C1)NC(=O)[C@H]1Cc2ccc(O)cc2CN1 [JDTic]					Duration of action in vivo (KOR): lasting weeks after a single dose
[N-Methyl-Tyr^1]zyklophin [JVA 3418]	0.14 ± 0.03	0.10 ± 0.10	0.58		
CC(C)=CCN1CCC2(C)c3cc(O)ccc3CC1C2C (stereo not drawn) [Pentazocine, pentazocine]					Efficacy (relative) [1]: 0.44 ± 0.04; IC50 [1]: 26.6 nM
[N-BenzylTyr^1,cyclo(D-Asp^5,Dap^8]Dyn (1–11) amide [Zyklophin]	0	0	0.23	Neither zyklophin nor nor-BNI alone influenced FMP fluorescence; also recorded: did not elicit a significant reduction in FMP fluorescence	Kb ([1]; read-out: KB from Schild regression, antagonism of U50,488): 564 nM; Duration of antagonism (KOR; after systemic administration): less than 12 h
CC1C2Cc3ccc(O)cc3C1(C)CCN2CC1CC1 (single isomer, unassigned; (+)) [(+)-Cyclazocine, (+)-cyclazocine]				did not affect FMP fluorescence	
